Results reported in ChEMBL document CHEMBL3525985, “Regiospecificity and stereospecificity of human UDP-glucuronosyltransferases in the glucuronidation of estriol, 16-epiestriol, 17-epiestriol, and 13-epiestradiol” (Drug Metab Dispos, 2013).
Each block holds one compound with its values, some of them ahead of it.

Legend:
Type in all cases: ADME
[1] = target: T1, UDP-glucuronosyltransferase 1A10 (Homo sapiens, UniProt Q9HAW8); assay: Drug metabolism assessed as recombinant human C-terminal His-tagged UGT1A10-mediated 17-epiestriol-3-glucuronide formation at 200 uM after 15 to 60 mins by HPLC analysis in presence of UDPGA; conditions: recombinant enzyme
T1 sequence (Q9HAW8 whole entry): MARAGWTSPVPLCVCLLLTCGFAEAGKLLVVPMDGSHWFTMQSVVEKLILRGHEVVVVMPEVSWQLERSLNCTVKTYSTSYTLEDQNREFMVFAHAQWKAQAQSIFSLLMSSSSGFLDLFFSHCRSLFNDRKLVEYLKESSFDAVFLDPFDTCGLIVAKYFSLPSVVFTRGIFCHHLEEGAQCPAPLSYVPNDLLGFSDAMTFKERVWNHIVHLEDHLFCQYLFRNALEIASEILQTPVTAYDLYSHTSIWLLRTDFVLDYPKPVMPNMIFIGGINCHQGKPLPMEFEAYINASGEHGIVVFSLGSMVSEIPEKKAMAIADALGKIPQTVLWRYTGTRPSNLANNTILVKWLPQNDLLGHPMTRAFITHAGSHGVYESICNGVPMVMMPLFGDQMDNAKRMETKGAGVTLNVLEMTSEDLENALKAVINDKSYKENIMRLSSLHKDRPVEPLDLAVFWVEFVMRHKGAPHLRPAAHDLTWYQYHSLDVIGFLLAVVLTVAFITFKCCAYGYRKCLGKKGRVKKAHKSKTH
How it was run: (§1)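 Screening at a single substrate concentration of 200 μM, in triplicate. The reaction used 5 or 50 µg of UGT-enriched insect cell membranes in 50 mM phosphate pH 7.4 with 10 mM MgCl₂ and 5 mM UDPGA, 10% final DMSO. Incubation was 15–60 min at 37°C. Perchloric acid stopped the reaction and supernatants were analysed by HPLC. Controls lacked UDPGA. Rates were normalized to relative UGT expression level.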

[2] = target: T2, UDP-glucuronosyltransferase 1A3 (Homo sapiens, UniProt P35503); assay: Drug metabolism assessed as recombinant human C-terminal His-tagged UGT1A3-mediated 17-epiestriol-3-glucuronide formation at 200 uM after 15 to 60 mins by HPLC analysis in presence of UDPGA; conditions: recombinant enzyme; how it was run: as §1
T2 sequence (P35503 whole entry): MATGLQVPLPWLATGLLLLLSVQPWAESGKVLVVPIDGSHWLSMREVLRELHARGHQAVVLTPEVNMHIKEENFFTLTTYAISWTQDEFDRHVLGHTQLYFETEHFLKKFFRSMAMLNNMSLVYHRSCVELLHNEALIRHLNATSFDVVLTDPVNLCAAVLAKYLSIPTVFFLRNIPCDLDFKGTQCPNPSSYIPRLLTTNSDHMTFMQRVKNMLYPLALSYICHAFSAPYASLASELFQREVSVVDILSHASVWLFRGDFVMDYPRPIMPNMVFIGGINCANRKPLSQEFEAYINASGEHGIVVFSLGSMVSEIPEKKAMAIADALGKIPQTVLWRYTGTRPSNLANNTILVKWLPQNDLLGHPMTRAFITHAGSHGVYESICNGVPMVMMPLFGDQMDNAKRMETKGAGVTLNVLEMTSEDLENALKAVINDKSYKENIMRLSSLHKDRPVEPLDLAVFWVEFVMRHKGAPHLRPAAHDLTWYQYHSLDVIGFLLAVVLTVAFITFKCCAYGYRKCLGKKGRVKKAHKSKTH

[3] = target: UDP-glucuronosyltransferase 1A7 (Homo sapiens, UniProt Q9HAW7); assay: Drug metabolism assessed as recombinant human C-terminal His-tagged UGT1A7-mediated 16-epiestriol-3-glucuronide formation after 15 to 60 mins by Michaelis-Menten equation analysis in presence of UDPGA; conditions: recombinant enzyme
[4] = target: T3, UDP-glucuronosyltransferase 2B7 (Homo sapiens, UniProt P16662); assay: Drug metabolism assessed as recombinant human C-terminal His-tagged UGT2B7-mediated estradiol-17-glucuronide formation at 200 uM after 15 to 60 mins by HPLC analysis in presence of UDPGA; conditions: recombinant enzyme
T3 sequence (P16662 whole entry): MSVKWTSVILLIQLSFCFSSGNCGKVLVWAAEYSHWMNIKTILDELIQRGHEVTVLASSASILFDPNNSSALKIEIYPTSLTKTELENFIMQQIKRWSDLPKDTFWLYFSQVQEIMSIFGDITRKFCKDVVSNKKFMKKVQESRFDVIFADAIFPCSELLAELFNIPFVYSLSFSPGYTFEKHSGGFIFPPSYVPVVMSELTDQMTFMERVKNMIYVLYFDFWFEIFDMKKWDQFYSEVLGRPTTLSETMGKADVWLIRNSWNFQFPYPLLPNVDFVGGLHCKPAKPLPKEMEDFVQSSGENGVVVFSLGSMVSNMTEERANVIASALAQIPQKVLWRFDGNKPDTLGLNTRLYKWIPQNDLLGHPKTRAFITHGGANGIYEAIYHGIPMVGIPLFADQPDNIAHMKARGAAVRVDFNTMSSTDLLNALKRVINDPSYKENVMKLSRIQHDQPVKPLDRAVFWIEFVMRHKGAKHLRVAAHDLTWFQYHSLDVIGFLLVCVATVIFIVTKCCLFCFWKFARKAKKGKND
How it was run: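 Membranes (5 or 50 µg) from insect cells expressing His-tagged UGT2B7, with 200 µM aglycone in 50 mM phosphate pH 7.4, 10 mM MgCl₂, 5 mM UDPGA and 10% DMSO (final), 15–60 min at 37°C. Stopped with perchloric acid on ice, supernatant run on HPLC. Done in triplicate with no-UDPGA controls; rates normalized to relative UGT expression.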

[5] = target: T1, UDP-glucuronosyltransferase 1A10; assay: Drug metabolism assessed as recombinant human C-terminal His-tagged UGT1A10-mediated estriol-3-glucuronide formation after 15 to 60 mins by Michaelis-Menten equation analysis in presence of UDPGA; conditions: recombinant enzyme
How it was run: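 For kinetics, the aglycone ranged from 0.2 to 300 μM in DMSO (10% final) with 5 mM UDPGA, 10 mM MgCl₂ and 50 mM phosphate pH 7.4. Enzyme was UGT-enriched insect cell membranes. Incubation was 15–60 min at 37°C, in triplicate, keeping substrate consumption ≤10%. Products were measured by HPLC and fitted to Michaelis-Menten. Rates were normalized to expression level.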

Liver microsome = assay: Drug metabolism in human liver microsomes assessed as estriol-16-glucuronide formation after 15 to 60 mins by Michaelis-Menten equation analysis in presence of UDPGA
How it was run: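 Pooled human liver microsomes (30 donors), 0.5 or 10 µg, with alamethicin at 5% of total protein. Incubated with 50 mM phosphate pH 7.4, 10 mM MgCl₂, 5 mM UDPGA and 10% DMSO for 15–60 min at 37°C. Each glucuronide regioisomer quantified by HPLC, in triplicate, with substrate consumption at or below 10%.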

Sequence of UDP-glucuronosyltransferase 1A7 (Q9HAW7 whole entry): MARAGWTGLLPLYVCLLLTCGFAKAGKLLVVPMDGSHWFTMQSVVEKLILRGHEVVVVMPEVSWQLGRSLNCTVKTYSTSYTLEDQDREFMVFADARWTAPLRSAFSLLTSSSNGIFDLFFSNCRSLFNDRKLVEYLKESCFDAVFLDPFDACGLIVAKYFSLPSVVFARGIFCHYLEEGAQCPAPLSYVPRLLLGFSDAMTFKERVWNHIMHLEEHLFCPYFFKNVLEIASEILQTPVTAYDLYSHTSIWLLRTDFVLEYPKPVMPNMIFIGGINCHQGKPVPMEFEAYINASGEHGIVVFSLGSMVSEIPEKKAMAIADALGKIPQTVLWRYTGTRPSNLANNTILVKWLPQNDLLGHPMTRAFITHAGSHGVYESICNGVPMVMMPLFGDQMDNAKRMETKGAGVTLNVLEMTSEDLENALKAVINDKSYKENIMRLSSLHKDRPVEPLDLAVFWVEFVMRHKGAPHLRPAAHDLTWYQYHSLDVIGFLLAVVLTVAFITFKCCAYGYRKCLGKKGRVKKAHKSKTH

Drug metabolism [1]: metabolite_detected
Drug metabolism [2]: metabolite_detected
Structure (SMILES): C[C@]12CC[C@@H]3c4ccc(O)cc4CC[C@H]3[C@@H]1C[C@@H](O)[C@H]2O

Drug metabolism [3]: 0.5 pmol/min/mg
Structure (SMILES): C[C@]12CC[C@@H]3c4ccc(O)cc4CC[C@H]3[C@@H]1C[C@H](O)[C@@H]2O [EPIESTRIOL]

Drug metabolism [4]: metabolite_detected
Structure (SMILES): C[C@]12CC[C@@H]3c4ccc(O)cc4CC[C@H]3[C@@H]1CC[C@@H]2O [ESTRADIOL]

Drug metabolism [5]: 840 pmol/min/mg
Km (Liver microsome): 13 µM
Vmax (Liver microsome): 4347 pmol/min/mg
Structure (SMILES): C[C@]12CC[C@@H]3c4ccc(O)cc4CC[C@H]3[C@@H]1C[C@@H](O)[C@@H]2O [ESTRIOL]
